Reference: ChEMBL document CHEMBL1126681, “Novel acyclonucleotides: synthesis and antiviral activity of alkenylphosphonic acid derivatives of purines and a pyrimidine” (J Med Chem, 1993)
Converted amounts (≈) assume the structure as drawn. The source made the active and inactive calls. No cut-off for these calls is given here.

Columns and labels:
Human alphaherpesvirus 1 [1] = test: Compound was evaluated for anti-herpesvirus activity against Herpes simplex virus-1 (SC16) strain.; type: functional, organism-based
MRC5 [2] = test: Compound was evaluated for the inhibition of cell replication of human fibroblast (MRC-5) cells.; type: functional; details: read-out: CD50 (the source's name)
Method in brief: (§1)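 Cytotoxicity in uninfected cells, measured as inhibition of DNA synthesis by [3H]thymidine incorporation. CD50 is the concentration giving 50% inhibition of cell replication.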

Human alphaherpesvirus 3 [3] = test: Compound was evaluated for anti-herpesvirus activity against Varicella Zoster virus (Ellen) strain.; type: functional, organism-based
Method in brief: (§2)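 Plaque-reduction assay in human fibroblast (MRC-5) cells infected with virus. IC50 is the compound concentration that halves the plaque count.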

Cytomegalovirus [4] = test: Compound was evaluated for anti-herpesvirus activity against Cytomegalovirus (AD169) strain plaques in infected human fibroblast (MRC-5) cells.; type: functional, organism-based; details: Human betaherpesvirus 5, MRC5; method in brief: as §2
Human alphaherpesvirus 2 [5] = test: Compound was evaluated for anti-herpesvirus activity against Herpes simplex virus-2 (MS) strain.; type: functional, organism-based; method in brief: as §2
MRC5 [6] = test: Compound was evaluated for the inhibition of cell replication of human fibroblast (MRC-5) cells; type: functional; details: read-out: CD50 (the source's name); method in brief: as §1
[7] = Compound was evaluated for the inhibition of cell replication sheep choroid plexus (SCP) cells; type: functional; details: Ovis aries; read-out: CD50 (the source's name); method in brief: as §1
Visna-maedi virus [8] = test: Compound was evaluated for anti-retrovirus activity against Visna virus (K184) strain in infected sheep choroid plexus cells; type: functional
Method in brief: (§3)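 Infected sheep choroid plexus (SCP) cells. MIC is the lowest concentration that completely prevents virus cytopathic effect.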

[9] = Compound was evaluated for the inhibition of cell replication human peripheral blood lymphocytes (PBL's); type: functional; details: read-out: CD50 (the source's name); method in brief: as §1
Human alphaherpesvirus 3 [10] = test: Compound was evaluated for anti-herpesvirus activity against Varicella Zoster virus (Ellen) strain; type: functional, organism-based; method in brief: as §2
Human alphaherpesvirus 2 [11] = test: Compound was evaluated for anti-herpesvirus activity against Herpes simplex virus-2 (MS) strain; type: functional, organism-based; method in brief: as §2
Human alphaherpesvirus 1 [12] = test: Compound was evaluated for anti-herpesvirus activity against Herpes simplex virus-1 (SC16) strain; type: functional, organism-based
Cytomegalovirus [13] = test: Compound was evaluated for anti-herpesvirus activity against Cytomegalovirus (AD169) strain plaques in infected human fibroblast (MRC-5) cells; type: functional, organism-based; details: Human betaherpesvirus 5, MRC5; method in brief: as §2
[14] = system: Human immunodeficiency virus 1; test: Compound was evaluated for anti-retrovirus activity against HIV-1 (D34) Diagen strain; type: functional, organism-based
Cytomegalovirus [15] = test: Compound was evaluated for anti-herpes virus activity against Cytomegalovirus (AD169) strain plaques in infected human fibroblast (MRC-5) cells; Not active; type: functional, organism-based; method in brief: as §2
Human alphaherpesvirus 3 [16] = test: Compound was evaluated for anti-herpesvirus activity against Varicella Zoster virus (Ellen) strain; Not active; type: functional, organism-based; method in brief: as §2
Human alphaherpesvirus 2 [17] = test: Compound was evaluated for anti-herpesvirus activity against Herpes simplex virus-2 (MS) strain; Not active; type: functional, organism-based; method in brief: as §2
Human alphaherpesvirus 1 [18] = test: Compound was evaluated for anti-herpesvirus activity against Herpes simplex virus-1 (SC16) strain; Not active; type: functional, organism-based
Cytomegalovirus [19] = test: Compound was evaluated for anti-herpesvirus activity against Cytomegalovirus (AD169) strain plaques in infected human fibroblast (MRC-5) cells; Not active; type: functional, organism-based; method in brief: as §2
[20] = system: Human immunodeficiency virus 1; test: Compound was evaluated for anti-retrovirus activity against HIV-1 (D34) Diagen strain; Not active; type: functional, organism-based
Visna-maedi virus [21] = test: Compound was evaluated for anti-retrovirus activity against Visna virus (K184) strain in infected sheep choroid plexus cells; Not active; type: functional, organism-based
[22] = Second dissociation constant was determined; type: ADME
[23] = Compound was evaluated for the inhibition of DNA synthesis in uninfected cells; type: functional; details: read-out: CD50 (the source's name); method in brief: as §1
PBL = test: Compound was evaluated for the inhibition of cell replication human peripheral blood lymphocytes (PBL's).; type: functional; details: read-out: CD50 (the source's name); method in brief: as §1
[24] = Compound was evaluated for the inhibition of cell replication sheep choroid plexus (SCP) cells.; type: functional; details: Ovis aries; read-out: CD50 (the source's name); method in brief: as §1
Visna-maedi virus [25] = test: Compound was evaluated for anti-retrovirus activity against Visna virus (K184) strain in infected sheep choroid plexus cells.; type: functional; method in brief: as §3

Row | Structure (SMILES) | CC50 (MRC5 [6]) [µM] | CC50 [7] [µM] | MIC (Visna-maedi virus [8]) [µM] | IC50 (Human alphaherpesvirus 3 [10]) [µM] | IC50 (Human alphaherpesvirus 2 [11]) [µM] | IC50 (Human alphaherpesvirus 1 [18]) | MIC (Visna-maedi virus [21]) | also measured
1 | Nc1nc2c(ncn2COCCO)c(=O)[nH]1 [ACYCLOVIR] |  |  |  |  |  |  |  | IC50 (Human alphaherpesvirus 1 [1]): 3.9 µM; CC50 (MRC5 [2]): 355 µM; IC50 (Human alphaherpesvirus 3 [3]): 21 µM; IC50 (Cytomegalovirus [4]): 93 µM; IC50 (Human alphaherpesvirus 2 [5]): 4.3 µM
2 | Nc1nc(O)c2ncn(OCC/C=C/P(=O)(O)O)c2n1 | 0.1 | 0.13 | < 0.01 | < 10 | < 10 |  |  | CC50 [9]: 0.23 µM; IC50 (Human alphaherpesvirus 1 [12]): < 10 µM; IC50 (Cytomegalovirus [13]): 0.53 µM; IC50 [14]: 0.1 µM
3 | Nc1nc(N)c2ncn(CC/C=C/P(=O)(O)O)c2n1 | 222 | 95 | 2.1 (≈ 0.597 µg/mL) |  |  | Not Active |  | IC50 (Cytomegalovirus [15]): Not Active; IC50 (Human alphaherpesvirus 3 [16]): Not Active; IC50 (Human alphaherpesvirus 2 [17]): Not Active; IC50 [14]: 9.8 µM
4 | Nc1ncnc2c1ncn2OCC/C=C/P(=O)(O)O | 330 |  | 82 (≈ 23.4 µg/mL) |  |  | Not Active |  | CC50 [9]: 130 µM; IC50 (Human alphaherpesvirus 3 [16]): Not Active; IC50 (Human alphaherpesvirus 2 [17]): Not Active; IC50 [14]: 10.2 µM; IC50 (Cytomegalovirus [19]): Not Active
5 | Nc1nc(O)c2ncn(CC(/C=C/P(=O)(O)O)CO)c2n1 (stereo not drawn) | 20 |  |  | 17 | 66 |  |  | IC50 (Human alphaherpesvirus 1 [12]): 60 µM; IC50 (Cytomegalovirus [13]): < 9 µM; IC50 [20]: Not Active
6 | Nc1ncnc2c1ncn2OC(/C=C/P(=O)(O)O)CO (stereo not drawn) |  |  |  |  |  |  | inactive | 
7 | Nc1nc(O)c2ncn(OCC(/C=C/P(=O)(O)O)CO)c2n1 (stereo not drawn) | 19 |  |  | 15 | 177 |  |  | IC50 (Human alphaherpesvirus 1 [12]): 295 µM; IC50 (Cytomegalovirus [13]): 44 µM; IC50 [14]: 8.9 µM
8 | Nc1ncnc2c1ncn2CC/C=C/P(=O)(O)O | 260 | 137 | 20 (≈ 5.38 µg/mL) |  |  | Not Active |  | IC50 (Human alphaherpesvirus 3 [16]): Not Active; IC50 (Human alphaherpesvirus 2 [17]): Not Active; IC50 [20]: Not Active; IC50 (Cytomegalovirus [19]): Not Active
9 | Nc1nc2c(ncn2CCOCP(=O)(O)O)c(=O)[nH]1 [GS-438] |  |  |  |  |  |  |  | pKa [22]: 6.5; CC50 [23]: 8.6 µM
10 | Cc1cn([C@H]2C[C@H](N=[N+]=[N-])[C@@H](CO)O2)c(=O)[nH]c1=O [ZIDOVUDINE] |  |  |  |  |  |  |  | CC50 (MRC5 [2]): 72 µM; CC50 (PBL): 13 µM; CC50 [24]: > 370 µM; MIC (Visna-maedi virus [25]): 5.6 µM (≈ 1.5 µg/mL)
11 | Nc1ccn(OC(/C=C/P(=O)(O)O)CO)c(=O)n1 (stereo not drawn) |  |  |  |  |  |  | inactive | 
12 | Nc1ncnc2c1ncn2OCCOCP(=O)(O)O | 173 | 173 | 8 (≈ 2.31 µg/mL) | 280 | 270 | Not Active |  | IC50 [14]: 0.24 µM; IC50 (Cytomegalovirus [19]): Not Active
13 | Nc1ncnc2c1ncn2CC/C=C\P(=O)(O)O |  |  |  |  |  |  | inactive | 
14 | C=C(/C=C/P(=O)(O)O)Cn1cnc2c(O)nc(N)nc21 |  |  |  |  |  |  | inactive | 
15 | Nc1nc(O)c2ncn(CC/C=C/P(=O)(O)O)c2n1 | 4.5 | 1.3 | 0.35 (≈ 0.0998 µg/mL) | 190 | 90 | Not Active |  | IC50 (Cytomegalovirus [13]): 52 µM; IC50 [20]: Not Active
16 | Nc1nc(O)c2ncn(OCC/C=C\P(=O)(O)O)c2n1 | 26 | 11.7 | 0.1 (≈ 0.0301 µg/mL) |  |  | Not Active |  | IC50 (Human alphaherpesvirus 3 [16]): Not Active; IC50 (Human alphaherpesvirus 2 [17]): Not Active; IC50 [20]: Not Active; IC50 (Cytomegalovirus [4]): 178 µM
17 | Nc1nc(O)c2ncn(OC(/C=C/P(=O)(O)O)CO)c2n1 (stereo not drawn) |  |  |  |  |  |  | inactive | pKa ([22]; read-out: pKa E2): 6.6
18 | Nc1nc2c(ncn2CC/C=C\P(=O)(O)O)c(=O)[nH]1 |  |  |  |  |  |  | inactive | 
19 | Nc1ncnc2c1ncn2CC(/C=C/P(=O)(O)O)CO (stereo not drawn) | 189 |  |  | 16 | 91 |  |  | IC50 (Human alphaherpesvirus 1 [12]): 137 µM; IC50 (Cytomegalovirus [13]): 35 µM; IC50 [20]: Not Active
